Measured values from ChEMBL document CHEMBL1138298, “Synthesis and evaluation of 7H-8,9-dihydropyrano[2,3-c]imidazo[1,2-a]pyridines as potassium-competitive acid blockers” (J Med Chem, 2007).
Activity calls are given as the source filed them. The calls are words filed in the database; no cut-off is given here.

How the values were obtained:
Rattus norvegicus [1] = test: Inhibition of pentagastrin-stimulated acid secretion in perfused Ghosh Schild rat stomach at 0.3 umol/kg, intraduodenal; assay type: functional; design: scale not given: the % may be the effect or the level left
How it was run: (§1)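 Anaesthetised rat with perfused stomach: 37 °C saline at 0.5 mL/min. Effluent titrated to pH 7 with 0.01 N NaOH in 15-min fractions. Secretion driven by continuous iv pentagastrin, 1 µg/kg (1.65 mL/h). Compound given intraduodenally in 2.5 mL/kg volume 60 min after infusion start. Body temperature held at 37.8-38 °C.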

Gastric gland = test: Inhibition of acid secretion in rabbit intact gastric glands assessed as […] accumulation; assay type: functional, tissue-based; conditions: Oryctolagus cuniculus
How it was run: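 Isolated gastric glands in Krebs-Henseleit with 2 mg/mL rabbit serum albumin and 2 mg/mL glucose. Incubated 30 min at 37 °C, shaking, with 0.125 µM 14C-aminopyrine at pH 7.4, stimulated by 1 mM dibutyryl cAMP, inhibitor 3 nM-100 µM. Stopped by centrifugation. Accumulation taken from pellet/supernatant radioactivity ratio. IC50 from fitted inhibition equation.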

[2] = (§2) Inhibition of H+/K+ ATPase in hog gastric mucosa; assay type: tissue-based, Sus scrofa
How it was run: (§3)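 Hog gastric mucosa H+/K+-ATPase (0.5-1 µg/100 µL, with nigericin 1:1) in 4 mM Pipes/8 mM Tris pH 7.4, 0.25 M sucrose, 1 mM MgCl2, stimulated by 1 mM KCl. Compound 1e-4 to 1e-9 M final from DMSO stocks. Started with 1 mM Na-ATP, 30 min room temperature. Phosphate read by malachite green at 680 nm after 15 min.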

[3] = Distribution coefficient, log D of the compound; assay type: physicochemical; conditions: octanol/water
How it was run: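 Distribution between 1-octanol and aqueous KCl measured by potentiometric titration over pH 2.0-11.0 at 25 °C.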

[4] = Dissociation constant, pKa of the compound; assay type: physicochemical
How it was run: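 Potentiometric cosolvent titration in 0.15 mol/L KCl, pH 2.0-11.0, 25 °C, methanol as cosolvent in varying portions; titrants 0.5 mol/L KOH and HCl.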

Sus scrofa = organism: Sus scrofa; test: as §2; assay type: tissue-based; how it was run: as §3
Rattus norvegicus [5] = test: Inhibition of pentagastrin-stimulated acid secretion in perfused Ghosh Schild rat stomach at 1 umol/kg, intraduodenal; assay type: functional; design: scale not given: the % may be the effect or the level left; how it was run: as §1
Rattus norvegicus [6] = test: Inhibition of pentagastrin-stimulated acid secretion in perfused Ghosh Schild rat stomach at 3 umol/kg, intraduodenal; assay type: functional; design: scale not given: the % may be the effect or the level left; how it was run: as §1

| Compound | Activity (Rattus norvegicus [1]) [%] | IC50 (Gastric gland) [µM] | pIC50 [2] | logD [3] | pKa [4] | Activity (Sus scrofa) | Activity (Rattus norvegicus [5]) [%] | Activity (Rattus norvegicus [6]) [%] | Activity (Gastric gland) |
| --- | --- | --- | --- | --- | --- | --- | --- | --- | --- |
| CNC(=O)c1cn2c(C)c(C)nc2c2c1CC[C@@H](c1ccccc1)O2 | 62 | 2 | 6.3 | – | – | – | – | – | – |
| Cc1nc2c3c(c(C(=O)N(C)C)cn2c1C(=O)N(C)C)CCC(c1ccccc1)O3 (racemic) | – | – | – | 1.69 | 4.51 | inactive | 26 | – | – |
| COCCNC(=O)c1c(C)nc2c3c(c(C(=O)N(C)C)cn12)CCC(c1ccccc1)O3 (racemic) | – | – | – | 1.95 | 4.38 | inactive | 54 | – | – |
| CNC(=O)c1cn2c(C)c(C)nc2c2c1CC[C@H](c1ccccc1)O2 | – | 5.01 | 4.4 | – | – | – | – | 38 | – |
| CC(=O)c1c(C)nc2c3c(c(C(=O)N(C)C)cn12)CC[C@H](c1ccccc1)O3 | – | – | < 4 | – | – | – | – | 31 | inactive |
| Cc1nc2c3c(c(C(=O)N4CCCC4)cn2c1C)CC[C@H](c1ccccc1)O3 | – | 2.51 | 4.5 | – | – | – | – | 27 | – |
| Cc1nc2c3c(c(C(=O)NC4CC4)cn2c1C)CC[C@H](c1ccccc1)O3 | – | 2 | 5.1 | – | – | – | – | 40 | – |
| Cc1nc2c3c(c(C(=O)N(C)C)cn2c1Br)CC[C@H](c1ccccc1)O3 | – | 31.6 | < 4 | – | – | – | – | 38 | – |
| Cc1nc2c3c(c(C(=O)O)cn2c1C)CCC(c1ccccc1)O3 (racemic) | – | 25.1 | 5.2 | 0.7 | 2.65 | – | – | 15 | – |
| Cc1nc2c3c(c(C(=O)N4CC(O)C4)cn2c1C)CCC(c1ccccc1)O3 (racemic) | – | 63.1 | 5.9 | 2.19 | 6.63 | – | – | 54 | – |
| Cc1nc2c3c(c(C(=O)NS(C)(=O)=O)cn2c1C)CCC(c1ccccc1)O3 (racemic) | – | – | 4.2 | 1.9 | 2.5 | – | – | 38 | inactive |
| Cc1nc2c3c(c(C(=O)N(C)C)cn2c1C)CC[C@H](c1ccccc1)O3 | – | 2.51 | 5.4 | – | – | – | – | 36 | – |
